ChEMBL document CHEMBL5247578, “Effective synthesis of benzimidazoles-imidazo[1,2-a]pyrazine conjugates: A comparative study of mono-and bis-benzimidazoles for antitumor activity” (Eur J Med Chem, 2019)

Legend:
[1] = tested on: NCI-H226; assay: Antiproliferative activity against human NCI-H226 cells assessed as cell growth at 0.00000001 M incubated for 48 hrs by SRB assay relative to control; type: functional; details: dose 10 nM, read-out: Activity
[2] = tested on: UACC-257; assay: Antiproliferative activity against human UACC-257 cells assessed as cell growth at 0.00000001 M incubated for 48 hrs by SRB assay relative to control; type: functional; details: dose 10 nM, read-out: Activity
[3] = tested on: OVCAR-3; assay: Antiproliferative activity against human OVCAR-3 cells assessed as cell growth at 0.0001 M incubated for 48 hrs by SRB assay relative to control; type: functional; details: read-out: Activity
[4] = tested on: EKVX; assay: Antiproliferative activity against human EKVX cells assessed as cell growth at 0.00000001 M incubated for 48 hrs by SRB assay relative to control; type: functional; details: dose 10 nM, read-out: Activity
Summary of the method: (§1)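 NCI-60 five-dose screen (10^-4 to 10^-8 M). Cells grown in RPMI 1640 with 5% FBS and 2 mM L-glutamine, plated at 5,000-40,000 cells/well and preincubated 24 h. Drug given from DMSO stock, then 48 h at 37 °C, 5% CO2. For adherent lines, cells fixed with cold TCA, SRB-stained and read at 515 nm. Percent growth taken against time-zero and untreated control.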

[5] = tested on: SNB-75; assay: Growth inhibition against human SNB-75 cells incubated for 48 hrs by sulforhodamine B assay; type: functional
[6] = tested on: MDA-MB-468; assay: Antiproliferative activity against human MDA-MB-468 cells assessed as cell growth at 0.0000001 M incubated for 48 hrs by SRB assay relative to control; type: functional; details: dose 100 nM, read-out: Activity
[7] = tested on: TK-10; assay: Antiproliferative activity against human TK-10 cells assessed as cell growth at 0.0001 M incubated for 48 hrs by SRB assay relative to control; type: functional; details: read-out: Activity
[8] = tested on: UACC-62; assay: Antiproliferative activity against human UACC-62 cells assessed as cell growth inhibition by measuring lethal concentration incubated for 48 hrs by sulforhodamine B assay; type: functional; details: read-out: LC50 (the source's name)
Summary of the method: (§2)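 NCI-60 five-dose screen (10^-4 to 10^-8 M, 10-fold dilutions; DMSO stocks). Cells in RPMI 1640 with 5% FBS and 2 mM L-glutamine, preincubated 24 h, then exposed 48 h at 37 °C, 5% CO2. Fixed with cold TCA, stained with 0.4% SRB, absorbance read at 515 nm. Time-zero plates used as reference. LC50 taken from [(Ti-Tz)/Tz]×100 […].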

[9] = tested on: HOP-92; assay: Antiproliferative activity against human HOP-92 cells assessed as cell growth inhibition by measuring lethal concentration incubated for 48 hrs by sulforhodamine B assay; type: functional; details: read-out: LC50 (the source's name)
[10] = tested on: MDA-MB-231; assay: Antiproliferative activity against human MDA-MB-231 cells assessed as cell growth at 0.0000001 M incubated for 48 hrs by SRB assay relative to control; type: functional; details: dose 100 nM, read-out: Activity
[11] = tested on: UACC-257; assay: Antiproliferative activity against human UACC-257 cells assessed as cell growth at 0.000001 M incubated for 48 hrs by SRB assay relative to control; type: functional; details: read-out: Activity
[12] = tested on: NCI-H23; assay: Antiproliferative activity against human NCI-H23 cells assessed as cell growth at 0.000001 M incubated for 48 hrs by SRB assay relative to control; type: functional; details: read-out: Activity
[13] = tested on: Calf thymus DNA; assay: Binding affinity to calf thymus DNA assessed as DNA intercalation by measuring change in melting temperature at 10 uM by thermal denaturation assay; type: nucleic-acid assay; details: Bos taurus
[14] = tested on: CCRF-CEM; assay: Growth inhibition against human CCRF-CEM cells assessed as total growth inhibitory concentration incubated for 48 hrs by sulforhodamine B assay; type: functional
[15] = tested on: BT-549; assay: Antiproliferative activity against human BT-549 cells assessed as cell growth at 0.00000001 M incubated for 48 hrs by SRB assay relative to control; type: functional; details: dose 10 nM, read-out: Activity
Summary of the method: (§3)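 NCI-60 five-dose screen over 10^-4–10^-8 M (10-fold dilutions). Cells grown in RPMI 1640 with 5% FBS and 2 mM L-glutamine, seeded at 5,000–40,000 cells/well and preincubated 24 h. Drug from DMSO stock, 48 h at 37 °C, 5% CO2. Adherent cells TCA-fixed and stained with 0.4% SRB; A515 read. Percent growth = (Ti−Tz)/(C−Tz)×100, or (Ti−Tz)/Tz×100 when Ti<Tz.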

[16] = tested on: HOP-62; assay: Growth inhibition against human HOP-62 cells incubated for 48 hrs by sulforhodamine B assay; type: functional
[17] = tested on: RXF 393; assay: Antiproliferative activity against human RXF 393 cells assessed as cell growth at 0.00001 M incubated for 48 hrs by SRB assay relative to control; type: functional; details: read-out: Activity
[18] = tested on: HL-60; assay: Antiproliferative activity against human HL-60 cells assessed as cell growth at 0.00001 M incubated for 48 hrs by SRB assay relative to control; type: functional; details: read-out: Activity; summary of the method: as §1
[19] = tested on: OVCAR-4; assay: Growth inhibition against human OVCAR-4 cells assessed as total growth inhibitory concentration incubated for 48 hrs by sulforhodamine B assay; type: functional
[20] = tested on: OVCAR-5; assay: Antiproliferative activity against human OVCAR-5 cells assessed as cell growth at 0.0000001 M incubated for 48 hrs by SRB assay relative to control; type: functional; details: dose 100 nM, read-out: Activity
[21] = tested on: HOP-92; assay: Antiproliferative activity against human HOP-92 cells assessed as cell growth at 0.000001 M incubated for 48 hrs by SRB assay relative to control; type: functional; details: read-out: Activity; summary of the method: as §1
[22] = tested on: NCI-H522; assay: Growth inhibition against human NCI-H522 cells assessed as total growth inhibitory concentration incubated for 48 hrs by sulforhodamine B assay; type: functional
[23] = tested on: SR; assay: Antiproliferative activity against human SR cells assessed as cell growth at 0.0000001 M incubated for 48 hrs by SRB assay relative to control; type: functional; details: dose 100 nM, read-out: Activity
[24] = tested on: U-251; assay: Antiproliferative activity against human U-251 cells assessed as cell growth inhibition by measuring lethal concentration incubated for 48 hrs by sulforhodamine B assay; type: functional; details: read-out: LC50 (the source's name); summary of the method: as §2
[25] = tested on: OVCAR-4; assay: Antiproliferative activity against human OVCAR-4 cells assessed as cell growth at 0.000001 M incubated for 48 hrs by SRB assay relative to control; type: functional; details: read-out: Activity
[26] = tested on: SK-MEL-28; assay: Antiproliferative activity against human SK-MEL-28 cells assessed as cell growth at 0.0000001 M incubated for 48 hrs by SRB assay relative to control; type: functional; details: dose 100 nM, read-out: Activity
[27] = tested on: BT-549; assay: Growth inhibition against human BT-549 cells assessed as total growth inhibitory concentration incubated for 48 hrs by sulforhodamine B assay; type: functional
[28] = tested on: CCRF-CEM; assay: Antiproliferative activity against human CCRF-CEM cells assessed as cell growth at 0.00001 M incubated for 48 hrs by SRB assay relative to control; type: functional; details: read-out: Activity; summary of the method: as §3
[29] = tested on: SF-295; assay: Growth inhibition against human SF-295 cells incubated for 48 hrs by sulforhodamine B assay; type: functional
[30] = tested on: Malme-3M; assay: Antiproliferative activity against human Malme-3M cells assessed as cell growth at 0.000001 M incubated for 48 hrs by SRB assay relative to control; type: functional; details: read-out: Activity
[31] = tested on: DU-145; assay: Antiproliferative activity against human DU-145 cells assessed as cell growth inhibition by measuring lethal concentration incubated for 48 hrs by sulforhodamine B assay; type: functional; details: read-out: LC50 (the source's name)
[32] = tested on: HCT-116; assay: Antiproliferative activity against human HCT-116 cells assessed as cell growth at 0.00001 M incubated for 48 hrs by SRB assay relative to control; type: functional; details: read-out: Activity; summary of the method: as §1
[33] = tested on: Calf thymus DNA; assay: Binding affinity to calf thymus DNA assessed as binding constant by Benesi-Hildebrand equation based UV-vis spectrophotometric method; type: nucleic-acid assay; details: Bos taurus

| SMILES | growth at 0.01 µM [1] | growth at 0.01 µM [2] | growth at 100 µM [3] | growth at 0.01 µM [4] | GI50 [5] | growth at 0.1 µM [6] | growth at 100 µM [7] | CC50 [8] | CC50 [9] | growth at 0.1 µM [10] | growth at 1 µM [11] | growth at 1 µM [12] | ΔTm [13] | TGI [14] | growth at 0.01 µM [15] | GI50 [16] | growth at 10 µM [17] | growth at 10 µM [18] | TGI [19] | growth at 0.1 µM [20] | other results |
| --- | --- | --- | --- | --- | --- | --- | --- | --- | --- | --- | --- | --- | --- | --- | --- | --- | --- | --- | --- | --- | --- |
| COc1ccc(-c2cn3ccnc3c(-c3ccc4ncn(C5CCCCC5)c4c3)n2)cc1 | 101% | 100% | 17% | 87% | 0.733 µM | 99% | -3% | > 100 µM | > 100 µM | 101% | 69% | 68% | 22 °C | > 100 µM | 8% | 1.09 µM | -2% | -22% | > 100 µM | 90% | growth at 1 µM [21]: 54%; TGI [22]: 6.15 µM; growth at 0.1 µM [23]: 91%; CC50 [24]: > 100 µM; growth at 1 µM [25]: 84%; growth at 0.1 µM [26]: 95%; TGI [27]: 3.91 µM; growth at 10 µM [28]: 16%; GI50 [29]: 0.361 µM; growth at 1 µM [30]: 53%; CC50 [31]: > 100 µM; growth at 10 µM [32]: -15%; Kb [33]: 3.34 10^4/M |
| c1ccc(Cn2cnc3ccc(-c4nc(-c5ccc6c(c5)ncn6C5CCCCC5)cn5ccnc45)cc32)cc1 | 103% | 101% | -19% | 89% | 1.19 µM | 104% | 13% | > 100 µM | 5.5 µM | 98% | 112% | 86% | 12 °C | > 100 µM | 85% | 2.13 µM | -79% | -24% | > 100 µM | 89% | growth at 1 µM [21]: 65%; TGI [22]: 5.09 µM; growth at 0.1 µM [23]: 98%; CC50 [24]: > 100 µM; growth at 1 µM [25]: 96%; growth at 0.1 µM [26]: 96%; TGI [27]: 2.68 µM; growth at 10 µM [28]: 8%; GI50 [29]: 1.42 µM; growth at 1 µM [30]: 91%; CC50 [31]: > 100 µM; growth at 10 µM [32]: -74%; Kb [33]: 3.18 10^4/M |
